Source: ChEMBL document CHEMBL1148356, “Synthesis and biological evaluation of 3-heterocyclyl-7,8,9,10-tetrahydro-(7,10-ethano)-1,2,4-triazolo[3,4-a]phthalazines and analogues as subtype-selective inverse agonists for the GABA(A)alpha5 benzodiazepine binding site” (J Med Chem, 2004)

Experiments:
[1] = molecular target: T1, GABA-A receptor; alpha-5/beta-3/gamma-2 (Homo sapiens, UniProt P18507+P28472+P31644); test: Binding affinity towards human alpha-5-beta-3-gamma-2 GABA-A receptor using [3H]Ro-151788 expressed in L(tk-) cells; assay type: cell-based
T1 sequence (P18507 whole entry): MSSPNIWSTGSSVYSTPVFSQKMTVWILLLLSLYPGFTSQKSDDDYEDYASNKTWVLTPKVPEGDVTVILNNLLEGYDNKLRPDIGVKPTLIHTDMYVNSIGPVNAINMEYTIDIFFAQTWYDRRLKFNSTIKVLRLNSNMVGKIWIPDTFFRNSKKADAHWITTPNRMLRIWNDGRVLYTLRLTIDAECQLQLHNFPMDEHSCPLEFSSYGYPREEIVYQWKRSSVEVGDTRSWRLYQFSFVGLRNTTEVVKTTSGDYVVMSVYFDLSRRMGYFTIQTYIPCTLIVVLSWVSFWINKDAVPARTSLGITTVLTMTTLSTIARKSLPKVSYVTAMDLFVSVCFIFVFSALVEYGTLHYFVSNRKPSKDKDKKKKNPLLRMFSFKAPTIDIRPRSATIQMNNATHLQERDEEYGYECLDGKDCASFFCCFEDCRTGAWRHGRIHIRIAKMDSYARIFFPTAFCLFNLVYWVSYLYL
T1 sequence (P28472 whole entry): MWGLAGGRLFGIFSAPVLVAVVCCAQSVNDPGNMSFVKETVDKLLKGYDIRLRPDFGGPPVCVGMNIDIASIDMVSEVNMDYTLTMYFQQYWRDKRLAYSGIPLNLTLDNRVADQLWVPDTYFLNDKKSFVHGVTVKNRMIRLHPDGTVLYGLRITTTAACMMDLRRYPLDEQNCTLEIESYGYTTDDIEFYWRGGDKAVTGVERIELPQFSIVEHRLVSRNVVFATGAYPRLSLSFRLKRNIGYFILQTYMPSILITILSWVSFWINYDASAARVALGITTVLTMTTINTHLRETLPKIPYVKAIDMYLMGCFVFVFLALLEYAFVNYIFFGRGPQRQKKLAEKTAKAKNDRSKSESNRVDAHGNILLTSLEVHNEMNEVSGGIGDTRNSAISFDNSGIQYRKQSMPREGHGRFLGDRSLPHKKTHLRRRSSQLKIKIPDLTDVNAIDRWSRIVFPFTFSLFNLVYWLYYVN
T1 sequence (P31644 whole entry): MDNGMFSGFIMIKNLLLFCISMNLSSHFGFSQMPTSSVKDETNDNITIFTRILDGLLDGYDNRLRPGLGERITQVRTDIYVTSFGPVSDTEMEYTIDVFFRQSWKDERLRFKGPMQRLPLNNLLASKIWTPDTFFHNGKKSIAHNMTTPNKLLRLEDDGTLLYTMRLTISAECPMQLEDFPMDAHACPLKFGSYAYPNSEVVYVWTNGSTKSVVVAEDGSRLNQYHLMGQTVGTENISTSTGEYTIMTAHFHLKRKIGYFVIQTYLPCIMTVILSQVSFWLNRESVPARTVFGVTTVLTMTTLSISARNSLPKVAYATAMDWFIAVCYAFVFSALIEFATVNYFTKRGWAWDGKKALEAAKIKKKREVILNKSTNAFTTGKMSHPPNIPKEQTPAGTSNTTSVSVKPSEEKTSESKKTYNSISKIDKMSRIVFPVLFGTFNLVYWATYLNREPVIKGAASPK

[2] = molecular target: T2, GABA-A receptor; alpha-3/beta-3/gamma-2 (Homo sapiens, UniProt P18507+P28472+P34903); test: Binding affinity towards human gamma-aminobutyric-acid A receptor alpha-3-beta-3-gamma-2 using [3H]Ro-151788 expressed in L(tk-) cells; assay type: cell-based
T2 sequence (P18507 whole entry): T1 sequence (P18507 whole entry)
T2 sequence (P28472 whole entry): T1 sequence (P28472 whole entry)
T2 sequence (P34903 whole entry): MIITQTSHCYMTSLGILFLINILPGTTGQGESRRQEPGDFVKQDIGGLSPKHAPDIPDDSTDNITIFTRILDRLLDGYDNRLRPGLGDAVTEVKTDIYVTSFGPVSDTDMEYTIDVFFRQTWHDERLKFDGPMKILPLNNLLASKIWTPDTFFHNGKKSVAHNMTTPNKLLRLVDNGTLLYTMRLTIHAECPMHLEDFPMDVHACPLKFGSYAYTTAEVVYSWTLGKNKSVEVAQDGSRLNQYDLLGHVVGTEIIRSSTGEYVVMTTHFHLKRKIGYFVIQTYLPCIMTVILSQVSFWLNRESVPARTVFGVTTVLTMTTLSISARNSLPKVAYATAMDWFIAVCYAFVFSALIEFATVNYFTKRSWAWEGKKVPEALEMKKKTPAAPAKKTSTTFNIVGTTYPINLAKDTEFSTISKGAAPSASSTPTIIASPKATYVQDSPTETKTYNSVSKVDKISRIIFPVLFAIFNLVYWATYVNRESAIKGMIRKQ

[3] = molecular target: GABA-A receptor; alpha-3/beta-3/gamma-2 (Homo sapiens) (UniProt P18507+P28472+P34903); test: Percent change in electrophysiological response in Xenopus oocytes expressing Alpha3-beta3-gamma2 GABA-A receptor; assay type: functional, cell-based; details: Oocyte
Outline: (§1)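 Two-electrode voltage clamp on Xenopus oocytes injected with human GABA-A subunit cDNAs, 24-72 h expression, perfused with modified Barth's medium at pH 7.5, clamped between -40 and -70 mV. The GABA EC20 was titrated against a 3 mM GABA maximum. […] Result is % change of control current, mean ± SE of ≥4 oocytes.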

[4] = molecular target: T3, GABA-A receptor; alpha-2/beta-3/gamma-2 (Homo sapiens, UniProt P18507+P28472+P47869); test: Binding affinity towards human gamma-aminobutyric-acid A receptor alpha-2-beta-3-gamma-2 using [3H]Ro-151788 expressed in L(tk-) cells; assay type: cell-based
T3 sequence (P18507 whole entry): T1 sequence (P18507 whole entry)
T3 sequence (P28472 whole entry): T1 sequence (P28472 whole entry)
T3 sequence (P47869 whole entry): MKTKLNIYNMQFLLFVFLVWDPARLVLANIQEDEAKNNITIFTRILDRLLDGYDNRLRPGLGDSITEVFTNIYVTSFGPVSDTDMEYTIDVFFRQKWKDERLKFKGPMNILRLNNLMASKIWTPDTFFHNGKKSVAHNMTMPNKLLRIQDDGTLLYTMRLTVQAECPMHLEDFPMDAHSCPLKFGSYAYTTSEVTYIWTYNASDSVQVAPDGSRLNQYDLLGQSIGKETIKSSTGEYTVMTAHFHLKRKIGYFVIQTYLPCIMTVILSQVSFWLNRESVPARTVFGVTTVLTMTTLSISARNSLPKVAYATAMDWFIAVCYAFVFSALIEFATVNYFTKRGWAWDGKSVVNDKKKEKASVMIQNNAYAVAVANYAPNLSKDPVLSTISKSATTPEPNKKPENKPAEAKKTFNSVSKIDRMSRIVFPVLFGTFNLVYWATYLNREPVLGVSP

[5] = molecular target: GABA-A receptor; alpha-2/beta-3/gamma-2 (Homo sapiens) (UniProt P18507+P28472+P47869); test: Percent change in electrophysiological response in Xenopus oocytes expressing Alpha2-beta3-gamma2 GABA-A receptor; assay type: functional, cell-based; details: Oocyte; outline: as §1
[6] = molecular target: GABA-A receptor; alpha-1/beta-3/gamma-2 (Homo sapiens) (UniProt P14867+P18507+P28472); test: Percent change in electrophysiological response in Xenopus oocytes expressing Alpha1-beta3-gamma2 GABA-A receptor; assay type: functional, cell-based; details: Oocyte; outline: as §1
[7] = molecular target: T4, GABA-A receptor; alpha-1/beta-3/gamma-2 (Homo sapiens, UniProt P14867+P18507+P28472); test: Binding affinity towards human alpha-1-beta-3-gamma-2 GABA-A receptor using [3H]Ro-151788 expressed in L(tk-) cells; assay type: cell-based
T4 sequence (P14867 whole entry): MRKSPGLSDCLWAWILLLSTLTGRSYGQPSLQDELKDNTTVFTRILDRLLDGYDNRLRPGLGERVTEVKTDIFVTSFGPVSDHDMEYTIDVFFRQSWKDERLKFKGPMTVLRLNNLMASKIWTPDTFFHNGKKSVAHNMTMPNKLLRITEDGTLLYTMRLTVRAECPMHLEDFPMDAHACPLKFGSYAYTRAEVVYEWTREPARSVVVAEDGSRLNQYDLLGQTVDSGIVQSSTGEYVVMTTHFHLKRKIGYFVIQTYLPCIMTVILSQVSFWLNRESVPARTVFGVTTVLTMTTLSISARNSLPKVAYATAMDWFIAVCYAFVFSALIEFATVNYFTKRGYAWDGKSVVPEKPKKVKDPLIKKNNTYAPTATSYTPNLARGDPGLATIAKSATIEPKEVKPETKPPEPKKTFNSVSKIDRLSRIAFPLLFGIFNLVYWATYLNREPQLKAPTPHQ
T4 sequence (P18507 whole entry): T1 sequence (P18507 whole entry)
T4 sequence (P28472 whole entry): T1 sequence (P28472 whole entry)

[8] = molecular target: GABA-A receptor; alpha-5/beta-3/gamma-2 (Homo sapiens) (UniProt P18507+P28472+P31644); test: Percent change in electrophysiological response in Xenopus oocytes expressing Alpha-5-beta-3-gamma-2 GABA-A receptor; assay type: functional, cell-based; details: Oocyte; outline: as §1

| Compound | Ki [1] [nM] | Ki [2] [nM] | Efficacy [3] [%] | Ki [4] [nM] | Efficacy [5] [%] | Efficacy [6] [%] | Ki [7] [nM] | Efficacy [8] [%] |
| --- | --- | --- | --- | --- | --- | --- | --- | --- |
| Cc1ccc(-c2nc3ccc(C)cn3c2CC(=O)N(C)C)cc1 [ZOLPIDEM] | > 10000 | 609 | 142 | 255 | 187 | 133 | – | – |
| Cc1noc(-c2nnc3c4c(c(OCc5cccnc5)nn23)C2CCC4CC2)n1 | 0.93 | 4.2 | – | 5.7 | – | – | 26.8 | – |
| Cc1cccc(COc2nn3c(-c4ncn(C)n4)nnc3c3c2C2CCC3CC2)n1 | 214 | > 1000 | – | > 1000 | – | – | > 1000 | – |
| Cc1cccc(COc2nn3c(-c4ccoc4)nnc3c3c2C2CCC3CC2)n1 | – | – | -4 | – | -5 | 27 | – | -24 |
| Cc1noc(-c2nnc3c4c(c(OCc5ncc[nH]5)nn23)C2CCC4CC2)n1 | 3.8 | 19.4 | – | 35.9 | – | – | 159 | -26 |
| Cc1nc(-c2nnc3c4c(c(OCc5cccc[n+]5[O-])nn23)C2CCC4CC2)[o+][n-]1 | 3.9 | 14.7 | – | 15.4 | – | – | 74.3 | – |
| CCc1noc(-c2nnc3c4c(c(OCc5cccc(C)n5)nn23)C2CCC4CC2)n1 | 3.5 | 21 | – | 34 | – | – | 171 | – |
| Cc1cccc(COc2nn3c(-c4coc(C)n4)nnc3c3c2C2CCC3CC2)n1 | 6.8 | 46 | – | 57 | – | – | 280 | – |
| Cc1noc(-c2nnc3c4c(c(OCc5ccc(C)c(C)n5)nn23)C2CCC4CC2)n1 | 0.39 | 8.6 | -21 | 9.8 | – | 1 | 48.6 | -25 |
| Cc1cccc(COc2nn3c(-c4cc(C)on4)nnc3c3c2C2CCC3C2)n1 (stereo unspecified) | 8.9 | 33.5 | 11 | 38.4 | – | – | 147 | -24 |
| Cc1cccc(COc2nn3c(-c4ncnn4C)nnc3c3c2C2CCC3CC2)n1 | 253 | > 1000 | – | > 1000 | – | – | > 1000 | – |
| Cc1cccc(COc2nn3c(-c4cccs4)nnc3c3c2C2CCC3CC2)n1 | 4 | 22 | – | 66 | – | – | 115 | – |
